From PubChem BioAssay
The list is not random: actives were taken first. Their share in the collection is about 1.2%.
HKDC1 inhibitor = HKDC1 hexokinase inhibitors, primary screen, biochemical, fluorescence, uHTS; Q2TB90; inhibition, % at 20 µM; recombinant HKDC1, G6PDH/diaphorase resazurin coupled fluorescence; hit rate 0.16% among 340,000;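 active = inhibition above about 35% when tested at 20 µM, limit read from the data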
Target sequence (Q2TB90 whole entry, looked up): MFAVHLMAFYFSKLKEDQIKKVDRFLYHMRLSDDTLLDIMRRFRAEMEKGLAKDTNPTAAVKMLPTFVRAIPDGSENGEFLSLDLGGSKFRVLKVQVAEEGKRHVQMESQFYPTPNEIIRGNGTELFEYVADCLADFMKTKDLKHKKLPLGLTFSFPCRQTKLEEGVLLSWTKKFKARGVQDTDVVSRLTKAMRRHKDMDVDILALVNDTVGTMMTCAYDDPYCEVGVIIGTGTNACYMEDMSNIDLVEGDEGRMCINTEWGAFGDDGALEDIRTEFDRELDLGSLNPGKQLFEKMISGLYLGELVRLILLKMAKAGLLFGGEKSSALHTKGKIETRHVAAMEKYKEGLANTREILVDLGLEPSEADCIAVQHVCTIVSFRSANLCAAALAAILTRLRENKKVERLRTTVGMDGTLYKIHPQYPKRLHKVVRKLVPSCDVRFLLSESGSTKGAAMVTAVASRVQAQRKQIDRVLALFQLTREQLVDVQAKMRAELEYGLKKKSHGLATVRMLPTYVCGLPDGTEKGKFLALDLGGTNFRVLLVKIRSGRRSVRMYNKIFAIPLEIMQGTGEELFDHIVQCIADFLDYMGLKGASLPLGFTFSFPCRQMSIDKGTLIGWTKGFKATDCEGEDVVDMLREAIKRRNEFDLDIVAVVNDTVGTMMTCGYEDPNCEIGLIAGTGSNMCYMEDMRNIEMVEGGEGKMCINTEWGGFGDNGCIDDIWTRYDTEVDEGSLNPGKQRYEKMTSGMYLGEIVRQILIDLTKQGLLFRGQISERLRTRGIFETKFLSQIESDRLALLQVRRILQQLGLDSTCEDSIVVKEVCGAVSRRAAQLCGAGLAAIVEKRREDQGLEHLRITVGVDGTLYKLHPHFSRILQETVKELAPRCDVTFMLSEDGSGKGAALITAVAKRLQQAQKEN
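Assay system: recombinant HKDC1 hexokinase; detection: coupled resazurin fluorescence, excitation 525 nm, emission 613 nm; benchmarks: DMSO-plus-enzyme-mix negative control, buffer-substituted positive control; compound dosing: single 20 µM dose; schedule: 90 min at room temperature in dark; also added: glucose plus 1 mM ATP as hexokinase substrates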
Diaph inh CS = diaphorase inhibitors and chemical oxidizers, primary screen, counter-screen for diaphorase-coupled primary assays, biochemical, uHTS, resorufin fluorescence | diaphorase resazurin-to-resorufin fluorescence, NADH, 16 min; bacterial (C. kluyveri) enzyme, not human | inhibition, % at 20 µM | hit rate 0.69% among 190,000 | AID 1217, 2008;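 active = primary screen inhibition at 20 µM above a set limit, cut at about 50% in these data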
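System: Diaphorase enzyme from Clostridium kluyveri | Amount: Enzyme working solution with 0.14 U/mL diaphorase | Benchmarks: No-NADH positive control and DMSO neutral control | Signal: Fluorescence of resorufin formed from resazurin, Ex 544/Em 590 nm | Schedule: 16-min room-temperature incubation before reading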
PfG6PD inh = PfG6PD enzyme inhibitors, primary screen, biochemical, fluorescence intensity, uHTS. PfGluPho enzyme, NADPH resazurin-diaphorase fluorescence. inhibition, % at 20 µM. hit rate 0.78% among 350,000. AID 504690, 2011;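 active = inhibition reaching at least a set limit at 20 µM in the primary screen, cut at about 59% in these data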
G6PDH counter = L. mesenteroides G6PDH inhibitors, counter-screen for G6PDH-coupled screening assays, biochemical, Leuconostoc mesenteroides enzyme; inhibition, % at 5 µM; glucose-6-phosphate dehydrogenase [Leuconostoc mesenteroides]; AID 1020, 2008; Purified L. mesenteroides G6PDH, diaphorase/resazurin coupled fluorescence, 45 min; hit rate 0.12% among 200,000; in the data active = inhibition above about 50%
Hits are given with their value; n = inactive; x = no result shown.

SMILES | HKDC1 inhibitor | Diaph inh CS | PfG6PD inh | G6PDH counter
NC(=S)N/N=C/c1ccc(-c2cc(Cl)c(Cl)cc2Cl)o1 | n | n | n | n
O=C(CSc1nnc(CNC(=O)c2c(F)cccc2F)o1)NCc1ccccc1Cl | n | x | n | x
COc1c(NC=O)c2c(c([N+](=O)[O-])c1OC)C(=O)OC2 | n | x | n | x
O=[N+]([O-])c1cc(O)c2ncccc2c1 | n | 52.1 | n | n
CSc1ncnc2c1ncn2CCCNCCCN1CCCC1=O | x | x | n | x
CCOc1cc(C2CC(=O)NC(SCC)=C2C#N)ccc1O (centres undefined) | n | n | n | n
COCc1cc(C)c(C#N)c(=S)[nH]1 | n | n | 70 | n
CCOC(=O)c1cccc(NC(=O)c2cc3ccccc3o2)c1 | n | x | n | x
COc1ccccc1C(=O)NNC(=S)NC(=O)c1cc(OC)c(OC)c(OC)c1 | n | n | n | n
COc1ccc(CN2CCN(CCCc3ccccc3)C(CCO)C2)c(OC)c1 (centres undefined) | n | x | n | x
O=[N+]([O-])c1ccccc1S(=O)(=O)N1CCN(S(=O)(=O)c2ccc3c(c2)OCCO3)CC1 | n | x | n | x
COc1ccc(OC)c(N)c1 | n | n | 62.1 | n
CCOC(=O)C1=C(O)/C(=C/c2ccc(OCC(=O)O)c(OCC)c2)SC1=Nc1ccc(C)cc1 | n | 62.1 | n | n
O=C(Nc1ccccn1)C(=O)Nc1ccccn1 | n | x | n | x
O=C1CN(C(=O)CSc2nc3c(cnn3-c3ccccc3)c(=O)[nH]2)c2ccccc2N1 | n | x | n | x
COCc1cc(=O)[nH]c(=S)[nH]1 | n | n | n | n
CC(C)C(=O)NC(c1ccco1)c1ccc2cccnc2c1O (centres undefined) | n | 54.7 | n | n
c1ccc(Cc2nnc(N3CCOCC3)c3ccccc23)cc1 | n | n | n | 56
Cc1noc(C)c1S(=O)(=O)Nc1ccccc1N1CCOCC1 | n | x | n | x
CCOc1ccc(-c2nnc3ccc(SC(C)C)nn23)cc1 | n | 60 | n | n
O=C(CCNS(=O)(=O)c1ccc(OC(F)(F)F)cc1)NC1CC1 | n | x | n | x
CCOC(=O)C(=Cc1ccc2c(c1)OCO2)c1ccccc1 | n | x | n | x
CCc1cc(C(=O)N/N=C/c2ccc(O)cc2O)c2ccccc2n1 | n | x | n | x
CCOc1cc(/C=C2\N=C(SCC)SC2=O)cc([N+](=O)[O-])c1OC(C)=O | n | 90.1 | n | n
COc1ccc(OCc2nc3c4cc(OC)c(OC)cc4nc(=S)n3[nH]2)cc1 | n | 91.7 | n | n
SMILES | HKDC1 inhibitor | Diaph inh CS | PfG6PD inh | G6PDH counter
Cc1ccn2c(Cc3ccccc3)c(-c3ccccc3)nc2c1 | x | x | n | x
CC(=O)NC(c1ccc(Cl)cc1)c1c(O)ccc2ccc(O)cc12 (centres undefined) | n | n | n | 54.1
O=C(O)c1cccc(NC(=S)N/N=C/c2ccccc2OCc2cccc(Br)c2)c1 | n | 56.8 | n | n
Cc1ccc(C)c(/C=N/n2cc(-c3ccccc3)[nH]c2=S)c1 | n | 75.7 | n | n
Oc1cccc(CN2CCOCC2)c1O | n | x | n | x
Cc1cc(C)c(C(N)=O)c(Nc2cccc3ccccc23)n1 | n | 91.4 | n | n
Cc1ccc(/C=N/Nc2cc(C)nc(N3CCOCC3)n2)cc1 | n | x | n | x
O=C(O)c1cccc(N2C(=O)/C(=C/c3ccc(SCc4ccc(Cl)cc4)o3)SC2=S)c1 | n | 62.0 | n | n
Cc1cc(O)c(C=O)c2c1C(=O)Oc1c(CO)c(O)c3c(c1O2)C(O)OC3=O (centres undefined) | 37 | 75 | n | n
COn1c(C)c(C(C)=O)c2c3nonc3ccc21 | n | 53 | n | n
CC(C)c1ccc(/C=N/Nc2cc(N3CCOCC3)nc(N3CCOCC3)n2)cc1 | n | 63.0 | n | n
Clc1ccc(/C=N/NC2=Nc3cccc4cccc2c34)cc1 | n | n | n | n
CCOC(=O)c1c(NC(=O)C2C3CCC(O3)C2C(=O)O)sc2c1CCC(CC)C2 (centres undefined) | n | 55 | n | n
CN(CC1CCCO1)S(=O)(=O)c1ccc(C(=O)Nc2ccc(S(N)(=O)=O)cc2)cc1 (centres undefined) | n | x | n | x
CN(C)c1cc(N/N=C\c2ccccc2)nc(N(C)C)n1 | n | 51.5 | n | 53.6
Cc1ccc(-c2nc3ccccc3nc2-c2ccccc2)cc1 | n | x | n | x
Cc1ccc(NC(=S)NC(=O)C2CCCC2)c(Br)c1 | n | x | n | x
